Screens deposited in PubChem BioAssay by several laboratories.
MC4R ag barr – agonists of human melanocortin 4 receptor (MC4R) beta-arrestin; P32245; U2OS MC4R beta-arrestin complementation, luminescence; percent of melanotan II response, DMSO zero; activation, % at 8.9 µM; 360,000 compounds, 0.98% hits; AID 540308;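 active = activation above a per-plate cutoff, the mean activation of sample wells on that plate plus 3 SD, cut at about 8% in these data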
Beta cell apopt – beta cell apoptosis inhibition; AID 435005; protection from apoptosis, % (test concentration not listed); INS-1E cytokine-induced death, ATP luminescence, 48 h; percent of positive-control rescue, neutral wells zero; 300,000 compounds, 0.8% hits;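 active = Every replicate reaches about 75%, or at least half do and their mean reaches it too, limit read from the data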;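 also: 0% = cytokine-treated negative control wells and 100% = positive control rescue; higher means more ATP so stronger rescue from cytokine killing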
ANO1 activ – mouse TMEM16A channel activation, primary screen. 340,000 compounds, 0.3% hits. HEK293 TMEM16A/YFP-H148Q/I152L, iodide quench fluorescence; stronger effect = lower value. B-score at 10 µM. Q8BHY3;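 active = fluorescence-ratio B-score plate-corrected deviation score at least 3 library SD below zero, with starting fluorescence score within 5 deviations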;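 also: channel opened by trigger with iodide after compound preincubation; score built on the fluorescence ratio of max minus min over baseline; more negative score means more quench and so TMEM16A activation or potentiation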
ANO1 block – inhibitors of mouse TMEM16A calcium-activated chloride channel; 310,000 compounds, 1.2% hits; Q8BHY3; HEK293 TMEM16A/YFP iodide influx fluorescence, ionomycin; normalized B-score (activity score, 25-100; higher = stronger inhibition) at 10 µM;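 active = ratio plate-corrected score three or more library SD toward inhibition, starting fluorescence score within five deviations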;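 also: score derived from kinetic fluorescence span divided by baseline fluorescence per well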
MC4R antag cAMP – blocks human MC4R cAMP signaling. 360,000 compounds, 0.48% hits. P32245. AID 540295. inhibition, % at 6.5 µM. MC4R-expressing cells, MTII-stimulated cAMP, LANCE TR-FRET;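 active = inhibition above its plate's cutoff, the mean of tested wells on that plate plus 3 SD, cut at about 29% in these data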;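 also: 0% = Melanotan II alone and 100% = Melanotan II plus saturating MCL0020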
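Material: human MC4R-expressing U2OS cells. Probe or stimulus: Melanotan II challenge. Dosing: 6.5 µM single dose. Times: 30-min compound, 1-h challenge, 1-h detection, room temperature. Technique: TR-FRET with Eu-cAMP and labeled anti-cAMP, 671 nm. Replication: singlicate.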
CSC inhib – cancer stem cell inhibition; cancer stem cell-like cells viability, luminescence; inhibition, % at 7.5 µM; 300,000 compounds, 1.1% hits; in the data active = inhibition above about 75%; tested in HMLE shEcad cells
U2OS cAMP counter – U2OS forskolin cAMP inhibition counter-screen | shares compounds with MC4R antag cAMP | parental U2OS, LANCE TR-FRET | inhibition, % at 6.5 µM | 1,600 compounds, 26% hits | AID 602193;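 active = mean inhibition over triplicates above the low-control well mean plus 3 SD, set per campaign, cut at about 13% in these data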;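 also: signal is single emission at 671 nm which falls as cellular cAMP rises; 0% = forskolin-stimulated wells and 100% = buffer without forskolin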
MC4R cAMP antag – human MC4R cAMP antagonism confirmation; MC4R-expressing cells, MTII-stimulated cAMP, TR-FRET; 1,600 compounds, 27% hits; shares compounds with MC4R antag cAMP; AID 602195; inhibition, % at 6.5 µM; in the data active = inhibition above about 29%;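 also: 0% = agonist stimulated wells alone and 100% = agonist stimulated wells plus saturating reference antagonist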
Active calls of the source: *; i = inactive; . = no result shown. Most compounds without a hit are left out; they make up all but 3.8% or so of the library.

SMILES	MC4R ag barr	Beta cell apopt	ANO1 activ	ANO1 block	MC4R antag cAMP	CSC inhib	U2OS cAMP counter	MC4R cAMP antag
CC1(C(=O)N/N=C/c2c(F)c(F)c(F)c(F)c2F)CC1(Cl)Cl (stereo unspecified)	-3.4	-1.8	i	i	32.2*	37.0	11.2	54.5*
CC(=O)Nc1cc(-c2cccc(N)c2)cn2c(-c3ccc(C(C)=O)cc3)cnc12	6.8	.	.	.	10.1	.	.	.
Cc1nc(-c2cccc(NC(=O)c3ccc(Cl)c(S(=O)(=O)N4CCCC4)c3)c2)cs1	-1.3	.	.	.	31.4*	.	4.4	-12.4
CC1CCCCC1N(C)C1CCN(C(=O)CNC(=O)/C=C/c2cccc(Cl)c2)CC1 (stereo unspecified)	1.8	-2.9	i	i	-3.9	30.7	.	.
Cc1ccc(N2CCN(C(=O)c3cccc([N+](=O)[O-])c3)CC2)cc1Cl	0.5	-1.3	i	i	33.4*	-4.8	-0.4	-10.4
COc1ccc(C(C(=O)NC2CCCCC2)N(C(=O)CCl)c2ccc(OC)cc2)cc1 (stereo unspecified)	0.6	-5.1	i	i	7.0	-10.9	.	.
COc1cccc(C(=O)Nc2ccc(S(=O)(=O)Nc3cc(C)nc(C)n3)cc2)c1	-0.9	4.2	i	i	29.4*	-7.6	-0.6	-1.1
CCc1nc2c(OCc3ccc(F)cc3)cccn2c1N(C)C(=O)c1ccc(C)cc1	-2.6	.	.	.	-4.8	.	.	.
CC(C)(C)OC(=O)n1cccc1/C=C1\c2ccccc2C(=O)N1c1ccccc1	-1.1	.	i	.	-1.4	.	.	.
CC1=NOC(=O)/C1=C/c1ccc(O)cc1	-0.3	-1.6	i	i	34.9*	2.4	-3.8	-38.3
Cc1ccc(NC(=O)CC2(CC(=O)O)CCCC2)c(C)c1	-1.1	.	i	i	-1.9	.	.	.
Cc1nc2ccc(NC(=O)c3ccc(Cl)c([N+](=O)[O-])c3)cc2s1	-0.5	-8.9	i	i	29.8*	21.3	10.4	19.8
Cc1nc(-c2cccc(NC(=O)c3cccc(S(=O)(=O)N4CCCC4)c3)c2)cs1	-0.9	5.6	i	.	15.8	-11.2	.	.
CCCCOc1ccc(C(=O)N2CCN(c3ccc(N4CCOCC4)nn3)CC2)cc1	-0.3	6.0	i	i	16.7	11.8	.	.
CSCCC(NC(=O)c1cccc(C)c1)C(=O)NCc1cccs1 (stereo unspecified)	-1.7	-1.8	i	.	1.4	-20.3	.	.
C[C@@]12C(=O)N(Cc3ccccc3)CC(=O)N1[C@H]1c3ccccc3OC[C@@H]1[C@@H]2c1ccccc1	1.3	8.7	i	.	29.5*	0.0	0.0	3.6
COc1ccccc1C1(CCNC(C)c2cccs2)CCOC(C(C)C)C1 (stereo unspecified)	1.1	-3.0	i	i	47.0*	-11.0	-3.7	37.3*
C/C=C/c1ccc(OCC(=O)Nc2cc(C(F)(F)F)ccc2N2CCOCC2)c(OC)c1	0.0	-5.9	i	i	3.0	17.7	.	.
CC(C)c1ccc(NC(=O)CSc2nc3ccsc3c(=O)n2CCC(=O)O)cc1	0.7	-3.0	i	i	35.1*	1.5	2.4	3.6
CCN1CCN(Cc2ccc(NC(=O)c3ccc(C)c(NC(=O)c4ccc5n[nH]nc5c4)c3)cc2C(F)(F)F)CC1	-0.7	-9.6	i	i	7.1	.	.	.
NC(=O)c1ccsc1NC(=O)COC(=O)/C=C/c1ccc([N+](=O)[O-])cc1	-1.5	-6.0	i	i	3.5	-8.9	.	.
COc1ccc(NC(=O)/C(Cl)=C(/Cl)S(=O)(=O)Cc2ccc(C)cc2)cn1	-3.6	.	i	.	40.4*	.	37.7*	37.0*
COc1ccc(Nc2nc(-c3ccccc3)nc3ccccc23)c(OC)c1	1.5	10.3	i	i	-5.6	11.7	.	.
COc1cc2c(=O)n(CCCC(=O)NCC3CCCO3)c(=O)n(CC(=O)c3ccc(F)cc3)c2cc1OC (stereo unspecified)	-0.2	-0.6	i	i	30.3*	-20.0	-0.3	-2.7
